How the values were obtained:
[1] = target: T1, Kinesin-1 heavy chain (Homo sapiens) (UniProt P33176); experiment: Inhibition of porcine brain microtubule-stimulated human recombinant GST-tagged Kif5B ATPase activity at 15 uM by microplate reader in presence of Mg2+ ATP relative to control
T1 sequence (whole entry): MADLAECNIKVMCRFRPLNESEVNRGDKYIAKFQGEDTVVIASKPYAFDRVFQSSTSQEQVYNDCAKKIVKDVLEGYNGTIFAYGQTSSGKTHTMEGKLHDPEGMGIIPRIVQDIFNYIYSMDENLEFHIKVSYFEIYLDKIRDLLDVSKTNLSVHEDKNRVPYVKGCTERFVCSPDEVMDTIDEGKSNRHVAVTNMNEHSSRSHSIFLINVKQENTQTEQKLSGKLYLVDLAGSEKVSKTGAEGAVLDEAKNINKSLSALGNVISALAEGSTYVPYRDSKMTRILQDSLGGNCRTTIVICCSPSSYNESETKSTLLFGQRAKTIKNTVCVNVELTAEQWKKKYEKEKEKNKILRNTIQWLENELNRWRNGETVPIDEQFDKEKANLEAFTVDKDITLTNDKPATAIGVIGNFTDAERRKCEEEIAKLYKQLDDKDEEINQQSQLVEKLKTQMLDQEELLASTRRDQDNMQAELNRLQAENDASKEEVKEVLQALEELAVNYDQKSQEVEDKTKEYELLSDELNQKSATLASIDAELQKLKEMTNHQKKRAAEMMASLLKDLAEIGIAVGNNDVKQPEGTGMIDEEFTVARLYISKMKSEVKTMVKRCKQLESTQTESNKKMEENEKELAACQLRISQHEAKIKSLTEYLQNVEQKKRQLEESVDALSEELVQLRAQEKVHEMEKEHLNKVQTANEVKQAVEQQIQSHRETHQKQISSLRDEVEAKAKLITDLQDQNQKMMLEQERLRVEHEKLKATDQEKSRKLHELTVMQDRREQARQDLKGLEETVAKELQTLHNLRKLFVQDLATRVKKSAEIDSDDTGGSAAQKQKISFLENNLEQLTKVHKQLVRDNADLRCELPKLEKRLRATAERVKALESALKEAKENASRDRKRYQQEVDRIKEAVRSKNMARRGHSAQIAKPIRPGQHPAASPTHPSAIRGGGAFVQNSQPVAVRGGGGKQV
How it was run: (§1)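 Each kinesin motor domain was tested against MT-stimulated ATPase at 22 °C in triplicate, with compounds at 15 µM. Buffer was 7.5 mM PIPES-NaOH pH 7.0 with MgCl2, Taxol, ELIPA reagents and 1.25 mg/mL MTs. Reactions were started with 1 mM Mg2+ATP and read kinetically at 360 nm. Monastrol and AMP-PNP (1 mM) were the controls.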

[2] = target: Centromere-associated protein E (Homo sapiens) (UniProt Q02224); experiment: Inhibition of porcine brain microtubule-stimulated human recombinant GST-tagged CENP-E ATPase activity at 15 uM by microplate reader in presence of Mg2+ ATP relative to control; how it was run: as §1
Centromere-associated protein E (Homo sapiens), sequence (Q02224 whole entry): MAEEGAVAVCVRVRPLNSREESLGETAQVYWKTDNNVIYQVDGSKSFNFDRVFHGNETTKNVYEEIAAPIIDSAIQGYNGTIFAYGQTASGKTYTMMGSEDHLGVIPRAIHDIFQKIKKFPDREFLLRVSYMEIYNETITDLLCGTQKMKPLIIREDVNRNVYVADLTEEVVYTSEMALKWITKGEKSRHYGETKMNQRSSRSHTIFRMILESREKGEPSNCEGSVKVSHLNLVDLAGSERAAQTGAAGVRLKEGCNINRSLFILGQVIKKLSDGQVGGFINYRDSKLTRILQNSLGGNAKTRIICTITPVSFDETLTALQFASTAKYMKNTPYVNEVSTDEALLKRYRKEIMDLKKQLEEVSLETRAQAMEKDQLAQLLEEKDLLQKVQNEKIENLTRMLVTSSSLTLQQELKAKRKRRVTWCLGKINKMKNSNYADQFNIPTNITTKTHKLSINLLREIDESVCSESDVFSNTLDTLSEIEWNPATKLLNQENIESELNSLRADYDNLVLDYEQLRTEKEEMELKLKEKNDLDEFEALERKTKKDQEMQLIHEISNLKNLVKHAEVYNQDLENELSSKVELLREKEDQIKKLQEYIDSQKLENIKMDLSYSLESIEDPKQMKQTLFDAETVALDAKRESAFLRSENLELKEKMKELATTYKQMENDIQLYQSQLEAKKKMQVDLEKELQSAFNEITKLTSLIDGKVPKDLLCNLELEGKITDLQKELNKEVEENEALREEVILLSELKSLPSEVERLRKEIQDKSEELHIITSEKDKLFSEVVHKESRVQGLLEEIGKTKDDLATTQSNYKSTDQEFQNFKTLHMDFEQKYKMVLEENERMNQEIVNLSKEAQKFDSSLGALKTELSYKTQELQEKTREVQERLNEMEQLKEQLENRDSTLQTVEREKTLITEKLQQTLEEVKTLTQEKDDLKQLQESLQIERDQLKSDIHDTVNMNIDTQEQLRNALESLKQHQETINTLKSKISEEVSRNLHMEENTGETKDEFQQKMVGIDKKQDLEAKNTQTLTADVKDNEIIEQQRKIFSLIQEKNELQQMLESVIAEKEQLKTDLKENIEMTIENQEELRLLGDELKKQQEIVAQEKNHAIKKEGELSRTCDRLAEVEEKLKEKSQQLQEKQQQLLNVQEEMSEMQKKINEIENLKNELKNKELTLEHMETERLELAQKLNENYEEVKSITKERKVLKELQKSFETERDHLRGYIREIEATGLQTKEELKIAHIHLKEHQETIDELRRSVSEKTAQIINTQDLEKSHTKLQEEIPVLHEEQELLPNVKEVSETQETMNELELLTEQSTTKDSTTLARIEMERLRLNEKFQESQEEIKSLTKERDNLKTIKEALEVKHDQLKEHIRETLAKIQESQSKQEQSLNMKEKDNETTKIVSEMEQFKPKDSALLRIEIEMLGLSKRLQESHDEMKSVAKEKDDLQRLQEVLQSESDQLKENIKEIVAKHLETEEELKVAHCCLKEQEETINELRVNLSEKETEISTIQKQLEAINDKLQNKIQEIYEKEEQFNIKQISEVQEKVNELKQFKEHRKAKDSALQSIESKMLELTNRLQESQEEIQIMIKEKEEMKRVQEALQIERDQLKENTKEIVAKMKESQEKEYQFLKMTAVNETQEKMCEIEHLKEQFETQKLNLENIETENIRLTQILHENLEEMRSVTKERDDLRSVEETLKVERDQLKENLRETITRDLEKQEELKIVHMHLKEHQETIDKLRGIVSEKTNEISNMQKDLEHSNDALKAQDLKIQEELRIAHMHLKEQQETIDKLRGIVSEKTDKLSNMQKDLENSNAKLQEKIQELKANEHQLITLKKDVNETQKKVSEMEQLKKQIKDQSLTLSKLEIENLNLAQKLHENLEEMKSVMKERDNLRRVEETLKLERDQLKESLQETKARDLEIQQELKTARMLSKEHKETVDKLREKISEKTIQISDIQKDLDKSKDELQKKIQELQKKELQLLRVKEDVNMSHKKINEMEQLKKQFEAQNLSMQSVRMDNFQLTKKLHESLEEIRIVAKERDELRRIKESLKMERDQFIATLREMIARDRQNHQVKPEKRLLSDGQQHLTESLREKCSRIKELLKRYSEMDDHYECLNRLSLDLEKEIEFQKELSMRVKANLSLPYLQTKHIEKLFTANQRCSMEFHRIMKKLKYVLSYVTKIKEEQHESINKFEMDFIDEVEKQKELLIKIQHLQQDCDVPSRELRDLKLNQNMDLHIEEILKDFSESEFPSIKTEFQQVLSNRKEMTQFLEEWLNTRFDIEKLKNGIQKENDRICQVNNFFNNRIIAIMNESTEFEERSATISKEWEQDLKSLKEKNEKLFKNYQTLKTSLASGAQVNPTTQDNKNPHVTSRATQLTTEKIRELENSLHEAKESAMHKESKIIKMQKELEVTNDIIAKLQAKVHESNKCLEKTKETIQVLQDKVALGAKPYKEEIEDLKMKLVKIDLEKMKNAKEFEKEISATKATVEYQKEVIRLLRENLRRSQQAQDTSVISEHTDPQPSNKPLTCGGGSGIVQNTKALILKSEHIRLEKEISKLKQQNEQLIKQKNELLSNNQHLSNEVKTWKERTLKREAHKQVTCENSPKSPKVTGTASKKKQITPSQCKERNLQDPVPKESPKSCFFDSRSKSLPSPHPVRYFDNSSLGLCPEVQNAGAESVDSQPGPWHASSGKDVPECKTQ

[3] = target: T2, Kinesin-like protein KIF3C (Homo sapiens) (UniProt O14782); experiment: Inhibition of porcine brain microtubule-stimulated human recombinant GST-tagged KIF3C ATPase activity at 15 uM by microplate reader in presence of Mg2+ ATP relative to control; how it was run: as §1
T2 sequence (whole entry): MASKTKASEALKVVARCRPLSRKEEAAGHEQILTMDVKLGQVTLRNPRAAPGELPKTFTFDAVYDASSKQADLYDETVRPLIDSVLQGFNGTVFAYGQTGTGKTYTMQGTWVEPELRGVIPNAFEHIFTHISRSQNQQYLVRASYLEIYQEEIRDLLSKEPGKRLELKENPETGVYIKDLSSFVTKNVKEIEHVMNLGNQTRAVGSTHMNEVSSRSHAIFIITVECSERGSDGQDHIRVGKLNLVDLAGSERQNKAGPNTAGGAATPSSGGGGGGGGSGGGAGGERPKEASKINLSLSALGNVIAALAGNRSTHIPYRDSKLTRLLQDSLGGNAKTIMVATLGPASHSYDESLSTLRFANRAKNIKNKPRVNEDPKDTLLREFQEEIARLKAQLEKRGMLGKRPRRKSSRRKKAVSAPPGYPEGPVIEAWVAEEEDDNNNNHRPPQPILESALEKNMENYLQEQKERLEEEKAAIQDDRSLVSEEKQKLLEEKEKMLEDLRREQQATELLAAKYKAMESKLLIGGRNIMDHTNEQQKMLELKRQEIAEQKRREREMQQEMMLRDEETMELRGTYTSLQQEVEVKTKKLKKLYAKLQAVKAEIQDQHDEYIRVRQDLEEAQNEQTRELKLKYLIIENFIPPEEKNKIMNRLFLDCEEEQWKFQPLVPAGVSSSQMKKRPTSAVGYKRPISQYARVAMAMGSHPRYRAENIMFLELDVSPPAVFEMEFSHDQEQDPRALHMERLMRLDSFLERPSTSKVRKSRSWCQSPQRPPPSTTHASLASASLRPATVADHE

[4] = target: T3, Kinesin-like protein KIFC3 (Homo sapiens) (UniProt Q9BVG8); experiment: Inhibition of porcine brain microtubule-stimulated human recombinant GST-tagged KIFC3 ATPase activity at 15 uM by microplate reader in presence of Mg2+ ATP relative to control; how it was run: as §1
T3 sequence (whole entry): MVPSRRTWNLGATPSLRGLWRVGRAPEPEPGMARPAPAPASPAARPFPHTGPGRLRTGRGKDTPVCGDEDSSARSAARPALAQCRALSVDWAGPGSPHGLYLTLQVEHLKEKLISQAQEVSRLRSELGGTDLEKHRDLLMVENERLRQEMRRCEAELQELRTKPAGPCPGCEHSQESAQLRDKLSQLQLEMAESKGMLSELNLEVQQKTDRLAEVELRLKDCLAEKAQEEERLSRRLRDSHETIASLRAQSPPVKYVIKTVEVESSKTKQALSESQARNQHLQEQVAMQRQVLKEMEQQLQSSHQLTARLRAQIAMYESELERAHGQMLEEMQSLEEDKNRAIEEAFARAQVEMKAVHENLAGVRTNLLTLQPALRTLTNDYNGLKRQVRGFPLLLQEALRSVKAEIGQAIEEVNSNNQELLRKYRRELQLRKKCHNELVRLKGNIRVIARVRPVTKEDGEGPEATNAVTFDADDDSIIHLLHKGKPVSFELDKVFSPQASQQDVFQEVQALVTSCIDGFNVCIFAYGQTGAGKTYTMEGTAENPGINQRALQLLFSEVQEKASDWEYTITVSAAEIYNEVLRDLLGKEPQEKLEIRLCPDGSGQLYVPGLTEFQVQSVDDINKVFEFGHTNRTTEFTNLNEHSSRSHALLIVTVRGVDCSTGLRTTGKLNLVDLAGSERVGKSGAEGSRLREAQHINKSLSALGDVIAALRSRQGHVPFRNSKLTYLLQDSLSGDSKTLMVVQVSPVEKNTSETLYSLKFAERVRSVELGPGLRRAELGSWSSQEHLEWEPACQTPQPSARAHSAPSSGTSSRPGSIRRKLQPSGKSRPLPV

| Compound | inhibition [1] [%] | inhibition [2] [%] | inhibition [3] [%] | inhibition [4] [%] |
| --- | --- | --- | --- | --- |
| COc1ccc2[nH]cc(/C(C#N)=C/c3cccnc3)c2c1 | < 20 | < 20 | < 20 | < 20 |
| N#C/C(=C\c1cccnc1)c1c[nH]c2ccc(OCc3ccccc3)cc12 | < 20 | < 20 | < 20 | < 20 |
| CCOC(=O)C1=C(C)NC(=S)NC1c1cccc(O)c1 (centres undefined) | < 20 | < 20 | < 20 | < 20 |
| COc1cccc2[nH]cc(/C(C#N)=C/c3cccnc3)c12 | < 20 | < 20 | < 20 | < 20 |

Second part, the compound after the results:

| inhibition [1] [%] | inhibition [2] [%] | inhibition [3] [%] | inhibition [4] [%] | Compound |
| --- | --- | --- | --- | --- |
| < 20 | < 20 | < 20 | < 20 | COc1ccc2c(/C(C#N)=C/c3cccnc3)c[nH]c2c1 |
| < 20 | < 20 | < 20 | < 20 | N#C/C(=C\c1ccc2c(c1)OCO2)c1c[nH]c2ccccc12 |

— ChEMBL document CHEMBL3751740, “New MKLP-2 inhibitors in the paprotrain series: Design, synthesis and biological evaluations” (Bioorg Med Chem, 2016)
